Results: ChEMBL document CHEMBL3124849, “Total synthesis of burkholdacs A and B and 5,6,20-tri-epi-burkholdac A: HDAC inhibition and antiproliferative activity” (Eur J Med Chem, 2014)

What was measured:
[1] = Cytotoxicity against human DMS114 cells by SRB assay; type: functional; conditions: DMS-114
How it was run: (§1)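 Tested at the Japanese Foundation for Cancer Research panel of 39 human cancer cell lines. Five concentrations per compound, spanning 10^-10 to 10^-6 M or 10^-8 to 10^-4 M. Growth measured by sulforhodamine B colorimetry. GI50 is the concentration giving 50% growth inhibition relative to control.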

[2] = Cytotoxicity against human OVCAR5 cells by SRB assay; type: functional; conditions: OVCAR-5; how it was run: as §1
OVCAR-3 = assay: Cytotoxicity against human OVCAR3 cells by SRB assay; type: functional; how it was run: as §1
[3] = Cytotoxicity against human OVCAR4 cells by SRB assay; type: functional; conditions: OVCAR-4; how it was run: as §1
SNB-75 = assay: Cytotoxicity against human SNB75 cells by SRB assay; type: functional; how it was run: as §1
LOX IMVI = assay: Cytotoxicity against human LOXIMVI cells by SRB assay; type: functional; how it was run: as §1
HCC 2998 = assay: Cytotoxicity against human HCC2998 cells by SRB assay; type: functional; how it was run: as §1
A549 = assay: Cytotoxicity against human A549 cells by SRB assay; type: functional; how it was run: as §1
[4] = Cytotoxicity against human MKN1 cells by SRB assay; type: functional; conditions: MKN-1; how it was run: as §1
St-4 = assay: Cytotoxicity against human St-4 cells by SRB assay; type: functional; how it was run: as §1
NCI-H23 = assay: Cytotoxicity against human NCI-H23 cells by SRB assay; type: functional; how it was run: as §1
[5] = Cytotoxicity against human MKN7 cells by SRB assay; type: functional; conditions: MKN-7; how it was run: as §1
SF-295 = assay: Cytotoxicity against human SF295 cells by SRB assay; type: functional; how it was run: as §1
[6] = target: T1, Protein deacetylase HDAC6 (Mus musculus, UniProt Q9Z2V5); assay: Inhibition of mouse HDAC6 expressed in human 293T cells using Ac-KGLGK(Ac)-MCA as substrate after 30 mins by fluorescence assay; type: cell-based
T1 sequence (Q9Z2V5 whole entry): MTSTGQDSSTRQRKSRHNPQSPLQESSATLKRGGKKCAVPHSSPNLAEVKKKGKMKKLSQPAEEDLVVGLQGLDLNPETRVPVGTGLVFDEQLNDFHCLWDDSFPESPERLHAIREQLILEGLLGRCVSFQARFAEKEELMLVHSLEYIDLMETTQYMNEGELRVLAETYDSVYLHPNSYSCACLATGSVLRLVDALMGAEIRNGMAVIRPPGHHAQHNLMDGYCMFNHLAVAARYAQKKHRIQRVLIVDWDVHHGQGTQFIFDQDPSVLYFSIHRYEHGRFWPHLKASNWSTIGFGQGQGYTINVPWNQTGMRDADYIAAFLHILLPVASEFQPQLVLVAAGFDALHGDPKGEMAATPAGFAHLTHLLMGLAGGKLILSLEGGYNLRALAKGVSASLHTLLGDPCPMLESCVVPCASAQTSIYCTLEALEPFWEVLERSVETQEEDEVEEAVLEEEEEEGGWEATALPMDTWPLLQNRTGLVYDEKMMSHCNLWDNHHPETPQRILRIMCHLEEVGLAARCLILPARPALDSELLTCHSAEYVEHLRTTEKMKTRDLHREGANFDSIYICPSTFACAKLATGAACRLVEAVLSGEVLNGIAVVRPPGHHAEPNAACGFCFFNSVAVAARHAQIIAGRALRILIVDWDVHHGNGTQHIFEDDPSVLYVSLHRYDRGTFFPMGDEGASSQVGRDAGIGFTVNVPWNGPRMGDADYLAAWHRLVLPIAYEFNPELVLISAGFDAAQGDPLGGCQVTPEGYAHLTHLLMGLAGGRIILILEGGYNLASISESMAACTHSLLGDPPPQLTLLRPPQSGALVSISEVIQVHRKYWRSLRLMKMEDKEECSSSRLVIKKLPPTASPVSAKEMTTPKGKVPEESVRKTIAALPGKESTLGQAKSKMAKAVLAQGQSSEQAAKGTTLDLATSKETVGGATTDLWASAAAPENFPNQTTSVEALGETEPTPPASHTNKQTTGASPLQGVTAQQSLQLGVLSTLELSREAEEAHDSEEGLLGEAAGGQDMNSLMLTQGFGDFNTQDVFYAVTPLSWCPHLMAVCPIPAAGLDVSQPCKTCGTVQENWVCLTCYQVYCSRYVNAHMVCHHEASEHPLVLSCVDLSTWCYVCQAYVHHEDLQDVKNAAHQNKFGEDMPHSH

HCT-15 = assay: Cytotoxicity against human HCT15 cells by SRB assay; type: functional; how it was run: as §1
OVCAR-8 = assay: Cytotoxicity against human OVCAR8 cells by SRB assay; type: functional; how it was run: as §1
HT-29 = assay: Cytotoxicity against human HT-29 cells by SRB assay; type: functional; how it was run: as §1
SF-268 = assay: Cytotoxicity against human SF268 cells by SRB assay; type: functional; how it was run: as §1
NCI-H522 = assay: Cytotoxicity against human NCI-H522 cells by SRB assay; type: functional; how it was run: as §1
MDA-MB-231 = assay: Cytotoxicity against human MDA-MB-231 cells by SRB assay; type: functional; how it was run: as §1
[7] = Selectivity index, ratio of IC50 for mouse HDAC6 to IC50 for human HDAC1
How it was run: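 Ratio of HDAC6 IC50 to HDAC1 IC50. Both enzymes were FLAG-immunopurified from transfected 293T cells: human HDAC1 and mouse HDAC6. Each was assayed on Ac-KGLGK(Ac)-MCA with 100 µM DTT at 37 °C for 30 min, developed with trypsin, and AMC read by fluorescence. IC50s are means of ≥3 curves.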

[8] = Cytotoxicity against human SNB78 cells by SRB assay; type: functional; conditions: SNB-78; how it was run: as §1
DU-145 = assay: Cytotoxicity against human DU145 cells by SRB assay; type: functional; how it was run: as §1
[9] = Cytotoxicity against human HBC4 cells by SRB assay; type: functional; how it was run: as §1
NCI-H226 = assay: Cytotoxicity against human NCI-H226 cells by SRB assay; type: functional; how it was run: as §1
ACHN = assay: Cytotoxicity against human ACHN cells by SRB assay; type: functional; how it was run: as §1
KM12 = assay: Cytotoxicity against human KM12 cells by SRB assay; type: functional; how it was run: as §1
SF-539 = assay: Cytotoxicity against human SF539 cells by SRB assay; type: functional; how it was run: as §1
MCF7 = assay: Cytotoxicity against human MCF7 cells by SRB assay; type: functional; how it was run: as §1
U-251 = assay: Cytotoxicity against human U251 cells by SRB assay; type: functional; how it was run: as §1
SK-OV-3 = assay: Cytotoxicity against human SKOV3 cells by SRB assay; type: functional; how it was run: as §1
[10] = Cytotoxicity against human MKN28 cells by SRB assay; type: functional; conditions: MKN-28; how it was run: as §1
[11] = Cytotoxicity against human DMS273 cells by SRB assay; type: functional; conditions: DMS-273; how it was run: as §1
[12] = Cytotoxicity against human MKN74 cells by SRB assay; type: functional; conditions: MKN-74; how it was run: as §1
[13] = Cytotoxicity against human HBC5 cells by SRB assay; type: functional; how it was run: as §1
PC-3 = assay: Cytotoxicity against human PC3 cells by SRB assay; type: functional; how it was run: as §1
NCI-H460 = assay: Cytotoxicity against human NCI-H460 cells by SRB assay; type: functional; how it was run: as §1
HCT-116 = assay: Cytotoxicity against human HCT116 cells by SRB assay; type: functional; how it was run: as §1
Histone deacetylase 1 [14] = target: T2, Histone deacetylase 1 (Homo sapiens, UniProt Q13547); assay: Ratio of FK228 IC50 to compound IC50 for human HDAC1 expressed in human 293T cells; type: cell-based
T2 sequence (Q13547 whole entry): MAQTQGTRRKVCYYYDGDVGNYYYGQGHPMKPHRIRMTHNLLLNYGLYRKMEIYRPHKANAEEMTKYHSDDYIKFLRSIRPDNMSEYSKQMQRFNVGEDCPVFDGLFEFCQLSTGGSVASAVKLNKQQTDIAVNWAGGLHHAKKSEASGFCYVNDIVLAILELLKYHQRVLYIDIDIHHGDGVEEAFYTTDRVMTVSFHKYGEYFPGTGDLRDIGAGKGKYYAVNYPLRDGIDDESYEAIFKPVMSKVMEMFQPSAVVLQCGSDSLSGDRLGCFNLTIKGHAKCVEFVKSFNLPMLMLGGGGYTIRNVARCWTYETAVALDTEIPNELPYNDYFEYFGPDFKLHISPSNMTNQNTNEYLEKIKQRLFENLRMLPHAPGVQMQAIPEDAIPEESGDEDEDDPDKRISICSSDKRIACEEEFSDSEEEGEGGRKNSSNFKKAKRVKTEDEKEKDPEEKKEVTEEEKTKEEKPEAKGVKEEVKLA
How it was run: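 FLAG-tagged human HDAC1 was expressed transiently in 293T cells (pcDNA3-HDAC1), immunoprecipitated with anti-FLAG M2 and eluted with FLAG peptide. Enzyme was incubated with 2 mM stock Ac-KGLGK(Ac)-MCA in 20 mM Tris-HCl pH 8.0, 150 mM NaCl, 10% glycerol, 100 μM DTT, for 30 min at 37 °C. Trypsin then released AMC, read by fluorescence. IC50 is the mean of ≥3 dose-response curves; FK228 reference run alongside.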

Histone deacetylase 1 [15] = target: T2, Histone deacetylase 1; assay: Inhibition of human HDAC1 expressed in human 293T cells using Ac-KGLGK(Ac)-MCA as substrate after 30 mins by fluorescence assay
[16] = Cytotoxicity against human BSY1 cells by SRB assay; type: functional; conditions: BSY-1; how it was run: as §1
[17] = Cytotoxicity against human RXF631L cells by SRB assay; type: functional; conditions: RXF 631; how it was run: as §1
[18] = Cytotoxicity against human MKN45 cells by SRB assay; type: functional; conditions: MKN-45; how it was run: as §1

## CC[C@H](C)[C@H]1NC(=O)[C@H]2CSSCC/C=C/[C@H](CC(=O)N[C@H](CCSC)C(=O)N2)OC(=O)C[C@@H]1O [THAILANDEPSIN A]
[1]
  GI50: 3.2 nM
[2]
  GI50: 1.6 nM
OVCAR-3
  GI50: 2.8 nM
[3]
  GI50: 5 nM
SNB-75
  GI50: 1.4 nM
LOX IMVI
  GI50: 2.5 nM
HCC 2998
  GI50: 2.6 nM
A549
  GI50: 0.85 nM
[4]
  GI50: 2.5 nM
St-4
  GI50: 1.1 nM
NCI-H23
  GI50: 3.3 nM
[5]
  GI50: 10 nM
SF-295
  GI50: 2.3 nM
[6]
  IC50: 992 nM
HCT-15
  GI50: 100 nM
OVCAR-8
  GI50: 0.72 nM
HT-29
  GI50: 0.74 nM
SF-268
  GI50: 4.1 nM
NCI-H522
  GI50: 0.42 nM
MDA-MB-231
  GI50: 2.6 nM
[7]
  Ratio IC50: 992
[8]
  GI50: 11 nM
DU-145
  GI50: 3.1 nM
[9]
  GI50: 3.8 nM
NCI-H226
  GI50: 2.7 nM
ACHN
  GI50: 6.6 nM
KM12
  GI50: 3.6 nM
SF-539
  GI50: 0.7 nM
MCF7
  GI50: 2.8 nM
U-251
  GI50: 4.4 nM
SK-OV-3
  GI50: 1.9 nM
[10]
  GI50: 16 nM
[11]
  GI50: 2.7 nM
[12]
  GI50: 2.9 nM
[13]
  GI50: 2.3 nM
PC-3
  GI50: 8.3 nM
NCI-H460
  GI50: 0.53 nM
HCT-116
  GI50: 0.51 nM
Histone deacetylase 1 [14]
  Ratio IC50: 3
Histone deacetylase 1 [15]
  IC50: 1 nM
[16]
  GI50: 5 nM
[17]
  GI50: 2.3 nM
[18]
  GI50: 14 nM
